What was measured:
Format in all cases: in vivo, human
[1] = system: subjects with type 1 diabetes; assay: Euglycemic clamp pharmacodynamics; conditions: for Clamp stopped prematurely due to BG reaching threshold (≥200 mg/dL for 30 min): number of subjects after 0.3 U/kg single dose; for GIR-AUC0–12h treatment ratio, point estimate (90% CI): 0.3 U/kg single dose, euglycemic clamp
Outline: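 Randomized, double-blind, 3-period crossover in adult males with T1D; fasted single 0.3 U/kg subcutaneous dose after basal-insulin washout (≥48 h), glulisine stopped ≥10 min predose, BG stable ≥1 h without glucose. A Biostator tracked arterialized venous BG and GIR continuously for 12 h, calibrated every 30 min. Stopped early if BG exceeded 200 mg/dL without glucose for 30 min. Weight-standardized GIR-AUC0–12h given as ratio of geometric means (90% CI).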

[2] = Plasma insulin aspart pharmacokinetics after single subcutaneous dose; conditions: linear mixed effects model, 0.3 U/kg single dose
Outline: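 Adults with type 1 diabetes, off basal insulin ≥48 h and fasted overnight, clamped at blood glucose 100 mg/dL before subcutaneous dosing. Plasma was separated within 20 min and stored at −60 to −80°C. Samples were assayed by LC-MS/MS (100–8000 pg/mL, LLOQ 100 pg/mL) and censored at any rescue insulin. AUCs used the log-linear trapezoidal rule. Log-parameters were analysed by mixed model and back-transformed with 90% CI.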

[3] = system: subjects with type 1 diabetes; assay: Safety and tolerability; conditions: single 0.3 U/kg dose
Outline: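 Adult males with T1D each got a fasted single subcutaneous 0.3 U/kg dose per period in a double-blind 3-period crossover under 12 h euglycemic clamp. Safety was assessed by 12-lead ECG, vital signs, routine laboratory tests, physical examination, adverse event reporting and injection-site reaction assessment. Treatment-emergent events were counted as subjects reporting per treatment.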

[4] = ratio of geometric means vs. NN-Asp-EU
[5] = ratio of geometric means vs. NN-Asp-US

Row | Substance | Clamp stopped prematurely due to BG reaching threshold (≥200 mg/dL for 30 min) [1] | INS-AUCinf treatment ratio, point estimate (90% CI) [2, 4] | INS-AUClast treatment ratio, point estimate (90% CI) [2, 4] | INS-Cmax treatment ratio, point estimate (90% CI) [2, 4] | INS-AUCinf treatment ratio, point estimate (90% CI) [2, 5] | INS-AUClast treatment ratio, point estimate (90% CI) [2, 5] | INS-Cmax treatment ratio, point estimate (90% CI) [2, 5] | GIR-AUC0–12h treatment ratio, point estimate (90% CI) [1, 4] | GIR-AUC0–12h treatment ratio, point estimate (90% CI) [1, 5] | Tolerability [3]
1 | insulin aspart [NN-Asp-EU] | 15 subjects |  |  |  |  |  |  |  |  | 
2 | insulin aspart [SAR-Asp] | 17 subjects | 0.92 (0.88–0.96) | 0.93 (0.88–0.97) | 0.97 (0.90–1.05) | 0.92 (0.88–0.96) | 0.93 (0.89–0.98) | 0.93 (0.87–1.01) | 0.96 (0.89–1.04) | 0.99 (0.91–1.07) | well tolerated
3 | insulin aspart [NN-Asp-US] | 18 subjects | 1.00 (0.95–1.04) | 1.00 (0.95–1.05) | 1.04 (0.96–1.12) |  |  |  | 0.97 (0.90–1.05) |  | 
